UHRF1 MBD2 ctr = human UHRF1 methylated DNA binding inhibitors | AID 687016 | inhibition, % at 4.4 µM | 370,000 tested, 0.75% active | UHRF1 binding to methylated oligo, TR-FRET | Q96T88; in the data active = inhibition above about 21%;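 note: UHRF1 SRA domain binding a hemimethylated CpG hairpin DNA probe; 0% = median of test compound wells and 100% = reference inhibitor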
Target sequence (Q96T88 whole entry, looked up, the tested form may be a part): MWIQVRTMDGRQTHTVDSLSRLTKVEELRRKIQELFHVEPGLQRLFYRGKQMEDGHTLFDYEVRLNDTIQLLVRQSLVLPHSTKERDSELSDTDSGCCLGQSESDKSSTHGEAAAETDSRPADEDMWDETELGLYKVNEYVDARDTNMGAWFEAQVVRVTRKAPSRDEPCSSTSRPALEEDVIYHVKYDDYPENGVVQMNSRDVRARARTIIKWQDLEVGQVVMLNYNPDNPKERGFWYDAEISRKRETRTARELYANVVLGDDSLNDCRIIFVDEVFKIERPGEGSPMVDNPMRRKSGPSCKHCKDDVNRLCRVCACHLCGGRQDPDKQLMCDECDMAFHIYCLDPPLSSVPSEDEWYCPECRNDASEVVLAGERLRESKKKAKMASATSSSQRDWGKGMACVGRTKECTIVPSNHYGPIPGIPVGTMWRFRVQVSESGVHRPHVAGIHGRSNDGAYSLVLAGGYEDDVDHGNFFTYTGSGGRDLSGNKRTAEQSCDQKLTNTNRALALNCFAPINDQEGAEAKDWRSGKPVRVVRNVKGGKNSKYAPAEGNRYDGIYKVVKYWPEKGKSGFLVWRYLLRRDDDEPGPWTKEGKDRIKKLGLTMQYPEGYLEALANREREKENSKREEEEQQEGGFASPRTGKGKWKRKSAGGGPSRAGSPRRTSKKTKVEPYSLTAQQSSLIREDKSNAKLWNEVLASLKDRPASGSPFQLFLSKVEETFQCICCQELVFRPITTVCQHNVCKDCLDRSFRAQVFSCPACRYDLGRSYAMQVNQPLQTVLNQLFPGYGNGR
NSD2 inh = inhibitors of human histone methyltransferase NSD2; NSD2 peptide methylation, AlphaScreen, 120 min; inhibition, % at 12.5 µM; 310,000 tested, 0.54% active; in the data active = inhibition above about 50%
MBD2 DNA inh = blocks human MBD2 binding to methylated DNA; Q9UBB5; 370,000 tested, 0.31% active; TR-FRET, MBD2 binding to methylated oligonucleotide; inhibition, % at 4.4 µM; in the data active = inhibition above about 13%
CASP6 VEID inh = inhibitors of human caspase-6 | P55212 | purified caspase-6, Z-VEID-R110 cleavage fluorescence | inhibition, % at 12.5 µM | 350,000 tested, 0.53% active | AID 686996;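 active = mean inhibition across replicates at least about 35%, with every replicate also reaching that limit, limit read from the data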;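 note: 0% = median of neutral control wells and 100% = no fluorescence left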
TDP2 absorb = blocks human TDP2 phosphodiesterase activity; recombinant TDP2, T5PNP hydrolysis, p-nitrophenol absorbance 415 nm; O95551; 370,000 tested, 0.34% active; inhibition, % at 12.8 µM;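 active = inhibition above the mean of all tested compounds plus 3 SD, set per campaign, cut at about 25% in these data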;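 note: 0% = DMSO with enzyme and 100% = buffer with substrate but no TDP2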
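Assay system: recombinant human TDP2 / Reagent: T5PNP substrate at 5 mM, a TopII-DNA adduct mimic / Measured by: epi absorbance from released p-nitrophenol / Evaluation: % inhibition relative to enzyme-containing and enzyme-free wells / Control set: enzyme-free and DMSO wells / Replicates: each compound tested once, singlicate / Schedule: enzyme reaction with compound for 2 h at 37 °C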
LEDGF integ inh = blocks HIV-1 LEDGF/p75-dependent DNA integration | TR-FRET IN-LEDGF/p75 DNA integration, Eu/Cy5 | inhibition, % at 3.7 µM | 370,000 tested, 0.64% active | AID 743269;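 active = inhibition above the screen-wide mean plus 3 SD, cut at about 13% in these data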;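 note: signal is the Cy5 over europium emission ratio at 671 and 618 nm; 0% = plate median of compound wells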
* hit, by the source's call; . = no result given. Rows were chosen to be rich in hits. Some 1.9% of all compounds tested hit in one or more screens of this group.

SMILES | UHRF1 MBD2 ctr | NSD2 inh | MBD2 DNA inh | CASP6 VEID inh | TDP2 absorb | LEDGF integ inh
CCNC(=O)C1CCCN(C(=O)Cc2cccs2)CC1 (stereo not drawn) | 23.9* | 2.8 | 7.0 | 6.7 | 11.4 | 0.1
COCC(=O)Nc1ccc2c(c1)OC[C@H](C)N(C(=O)NC(C)C)C[C@@H](C)[C@H](OC)CN(C)C2=O | . | . | . | 5.2 | . | .
O=C(C[C@H]1CC[C@@H]2[C@H](COC[C@H](O)CN2Cc2cccc(F)c2)O1)NCc1ccncc1 | . | . | . | -6.3 | . | .
COc1ccc(C(c2c(C)n(C)n(-c3ccccc3)c2=O)c2c(C)n(C)n(-c3ccccc3)c2=O)cc1OC | 1.5 | -0.7 | -4.7 | 2.1 | -16.4 | 2.9
Cc1ccnc(NC(=O)c2cccc(NC(=O)c3cccc(Cl)c3)c2)c1 | . | -0.8 | . | . | . | .
COc1ccc(C)c2sc(N3CCCC3)nc12 | 25.4* | 1.2 | -4.3 | . | 3.9 | 1.0
CCN(CC(=O)NCc1cccs1)S(=O)(=O)c1ccc([N+](=O)[O-])cc1 | 0.3 | -0.8 | -4.8 | -0.5 | -7.3 | 7.0
CC(C)(C)OC(=O)C[C@@H]1C/C=C\C[C@@H](CC(=O)NCCO)C(=O)NCCOC1=O | 1.6 | . | -1.2 | 0.9 | 9.7 | 17.8*
CO[C@@H]1CN(C)C(=O)c2ccc(NS(=O)(=O)c3cn(C)cn3)cc2OC[C@@H](C)N(Cc2cccc(C(F)(F)F)c2)C[C@H]1C | . | . | . | 1.0 | . | .
C[C@H](CO)N1C[C@H](C)[C@@H](CN(C)C(=O)Nc2ccccc2)Oc2cc(Br)ccc2S1(=O)=O | 1.7 | . | 0.8 | 0.6 | 6.3 | 2.3
CCCNC(=O)Nc1ccc2c(c1)C(=O)N(C)[C@@H]1CC[C@@H](CC(=O)NCC3CCCCC3)O[C@H]1CO2 | . | . | . | -1.1 | . | .
Cc1ccc2nc(/C(C#N)=C/c3ccccc3C(=O)O)[nH]c2c1 | -5.9 | 5.2 | -4.5 | 9.2 | 8.3 | 5.0
Cc1nc2sccn2c(=O)c1S(=O)(=O)NCCc1ccc(Cl)cc1 | 2.2 | 0.8 | 1.9 | . | 1.3 | -2.0
CCN(CC)CCOC(=O)/C=C/c1ccccc1 | 2.6 | 0.9 | -6.1 | 4.4 | -25.7 | 3.1
O=C1NC(=O)/C(=C/c2cccc3ccccc23)S1 | -3.1 | 3.4 | -2.0 | 9.3 | 0.8 | 6.1
C[C@H](CO)N1C[C@H](C)[C@H](CN(C)C(=O)C2CCC2)Oc2ncc(-c3cccnc3)cc2C1=O | . | . | . | 1.4 | . | .
C[C@@H]1CN([C@@H](C)CO)C(=O)c2cccc(NS(=O)(=O)c3ccccc3)c2O[C@@H]1CN(C)C(=O)Nc1ccc(C(F)(F)F)cc1 | . | . | . | 1.3 | . | .
CCOC(=O)c1c(C)oc2c1c(C=NCc1ccccn1)c(O)c1ccccc12 | 7.4 | . | -6.3 | 60.4* | 30.3* | 16.5*
CNC(=O)COC(=O)c1cc(SC)ccc1Cl | 26.4* | -2.7 | -1.5 | -0.6 | 7.3 | -1.0
COc1ccc(S(=O)(=O)Nc2ccc3c(c2)CC(=O)N([C@@H](C)CO)C[C@@H](C)[C@H](CN(C)C(=O)Nc2ccccc2)O3)cc1 | . | . | . | 0.7 | . | .
O=C(CN1CCN(Cc2ccccc2)CC1)NCC1COc2ccccc2O1 (stereo not drawn) | -2.6 | 4.7 | -5.6 | 1.3 | -2.2 | 4.6
O=[N+]([O-])c1ccc(O)c(C=NNc2ccc(S(=O)(=O)O)cc2)c1 | 23.7* | 7.4 | 1.2 | 23.8 | 8.1 | -0.9
CCOc1ccccc1CNC(=O)c1nn(C)c2c1CS(=O)(=O)c1ccccc1-2 | 25.6* | 3.4 | 4.3 | -0.2 | -13.7 | 2.5
C[C@@H]1CN([C@@H](C)CO)S(=O)(=O)c2ccc(C#CC3CCCCC3)cc2O[C@@H]1CN(C)Cc1cccnc1 | 23.7* | . | 10.6 | -1.7 | -11.6 | 1.8
Cc1ccc(NC(=O)CN2C(=O)S/C(=C\c3cccn3C)C2=O)cc1 | -3.2 | 0.0 | -2.1 | -2.0 | -2.0 | -1.0
SMILES | UHRF1 MBD2 ctr | NSD2 inh | MBD2 DNA inh | CASP6 VEID inh | TDP2 absorb | LEDGF integ inh
Cc1cc(C)c(C)c(S(=O)(=O)N2CCN(C)CC2)c1C | 39.4* | 6.3 | 3.8 | 0.8 | -5.4 | -2.0
CCS(=O)(=O)c1ccc(N=Nc2ccc(O)c3ncccc23)c(OC)c1 | -6.5 | 24.4 | -1.2 | . | -1.7 | -0.6
O=C(Nc1cc(Cl)cc(Cl)c1)c1coc(=O)c(Br)c1 | -2.3 | 1.9 | 2.5 | 70.2* | -5.5 | -0.5
O=C(CCS(=O)(=O)Cc1ccccc1)Nc1nc2c(s1)CCCC2 | 1.3 | -0.6 | 0.7 | . | -1.0 | 33.0*
CN(C)c1ccc(C=c2c3cc(O)ccc3n3c2cc(-c2ccccc2)[n+]3C)cc1 | 31.0* | 42.9 | 7.3 | 95.2* | 23.1 | 8.0
CN(C(=O)c1ccc(Cl)cc1)c1ccc(OCC(=O)Nc2cc(C(=O)O)ccc2Cl)cc1 | 0.7 | 7.4 | -2.6 | 36.4* | -11.6 | 5.6
Cc1cc(=O)[nH]c(SCC(=O)Nc2ccc(S(N)(=O)=O)cc2)n1 | 0.9 | -1.1 | -0.1 | 52.3* | 3.3 | 3.8
O=C1c2cccc3c([N+](=O)[O-])ccc(c23)C(=O)N1CCc1ccccn1 | 1.6 | 2.7 | -3.9 | 0.8 | 4.7 | 4.9
COc1ccc(NC(=O)Nc2cccc3c2O[C@H](CN(C)Cc2ccc(C(=O)O)cc2)[C@H](C)CN([C@H](C)CO)C3=O)cc1 | . | . | . | 0.3 | . | .
CC(C)C(=O)NC(c1cccs1)c1cc([N+](=O)[O-])c2cccnc2c1O (stereo not drawn) | . | 0.4 | . | . | . | .
CCOC(=O)C1CCCN(S(=O)(=O)c2nc3nc(C)cc(C)n3n2)C1 (stereo not drawn) | -0.5 | 0.8 | -0.4 | 37.0* | 3.0 | 1.7
O=C(O)C[C@@H]1CC[C@@H](NC(=O)CCN2CCCCC2)[C@@H](CO)O1 | . | . | . | 1.6 | . | .
CC(=O)N1CCn2c3c(c4cc(C)ccc42)CCCC31 (stereo not drawn) | -0.3 | 7.5 | 4.0 | -0.5 | -17.4 | 2.3
O=C(O)c1ccc(Cl)c(S(=O)(=O)Nc2ccc3cn[nH]c3c2)c1 | 1.0 | 13.3 | -0.6 | 37.4* | 7.0 | 6.0
COc1ccc(CCN2CC(C(=O)NCCc3ccccc3)CC2=O)cc1OC (stereo not drawn) | -2.1 | -8.1 | -2.2 | 2.2 | -3.0 | -0.3
Cc1ccc(/C=C2/C(=O)ON=C2c2ccccc2)o1 | -1.2 | 10.0 | -0.6 | 59.6* | 9.2 | 2.6
CCCCC/C=C\C/C=C\C/C=C\CCCCC(=O)O | 5.5 | . | -1.1 | 39.9* | -0.7 | 8.4
Oc1ccc(/C=N/n2c(-c3ccccc3)n[nH]c2=S)cc1Br | -0.1 | 4.0 | 3.6 | 51.9* | -6.6 | -2.6

Screening data: PubChem BioAssay, several laboratories
